Experimental data: publication PMC10870110 (RSC Advances, 2024)

Assays:
[1] = test system: A375 cells; test: Cell cycle analysis by DNA flow cytometry; assay type: cell-based, human; conditions: A375, 48 h treatment
[2] = test system: A375 cells; test: Scratch wound healing assay; assay type: cell-based, human; conditions: 4j at 0.5 μM
Summary of the method: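 Confluent A375 monolayers (1 × 10^5 cells/well seeding) scored with a pipette tip to give one straight cell-free line, PBS-rinsed, then exposed to test compound. Gap imaged at ×100 at 0, 24, 48 and 72 h; horizontal wound width measured. Closure % = 100 − (Wt/W0 × 100). Triplicates, mean ± SD; ANOVA with Tukey post-hoc, P < 0.05.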

[3] = test system: A375 cells; test: Annexin V-FITC/PI apoptosis assay; assay type: cell-based, human; conditions: A375, IC50 concentration, 48 h
[4] = test system: normal human skin fibroblast cells (HSF); test: Cytotoxicity by SRB assay on normal HSF cells; assay type: cell-based; conditions: for IC50: Homo sapiens, Skin fibroblast, read-out: HSF IC50; for Selectivity index (SI): IC50 of normal cells (HSF)/IC50 of tumor cells (A375)
Summary of the method: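 Normal human skin fibroblasts (HSF) grown in DMEM/10% FBS/penicillin-streptomycin, 37 °C, 5% CO2. Plated 24 h, then 72 h with test compound at 0.01–100 μM. TCA fixation, SRB staining, 10 mM Tris pH 10.5 solubilisation, absorbance at 540 nm. IC50 by Emax curve fit, mean ± SD. Selectivity index = IC50 in HSF / IC50 in A375.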

[5] = test system: A375 human melanoma cell line; test: Cytotoxicity by SRB assay on A375 cells; assay type: cell-based; conditions: read-out: IC50 on A375 cells, 72 h treatment, mean ± SD (n = 3)
Summary of the method: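 A375 cells kept in DMEM with 10% FBS and 100 U mL−1 penicillin/streptomycin at 37 °C, 5% CO2. Seeded, grown 24 h, then exposed 72 h to test compound at 0.01–100 μM. Fixed in 10% TCA (1 h, 4 °C), stained with 0.4% w/v SRB (10 min, dark), washed with 1% acetic acid, dye dissolved in 10 mM Tris pH 10.5, A540 read.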

[6] = biological target: BRAF^V600E (Homo sapiens, UniProt P15056, V600E); test: BRAF^V600E inhibition assay; assay type: cell-based
[7] = biological target: VEGFR-2 (Homo sapiens, UniProt P35968); test: VEGFR-2 inhibition assay; assay type: cell-based
Chain of VEGFR-2 (P35968 20-1356): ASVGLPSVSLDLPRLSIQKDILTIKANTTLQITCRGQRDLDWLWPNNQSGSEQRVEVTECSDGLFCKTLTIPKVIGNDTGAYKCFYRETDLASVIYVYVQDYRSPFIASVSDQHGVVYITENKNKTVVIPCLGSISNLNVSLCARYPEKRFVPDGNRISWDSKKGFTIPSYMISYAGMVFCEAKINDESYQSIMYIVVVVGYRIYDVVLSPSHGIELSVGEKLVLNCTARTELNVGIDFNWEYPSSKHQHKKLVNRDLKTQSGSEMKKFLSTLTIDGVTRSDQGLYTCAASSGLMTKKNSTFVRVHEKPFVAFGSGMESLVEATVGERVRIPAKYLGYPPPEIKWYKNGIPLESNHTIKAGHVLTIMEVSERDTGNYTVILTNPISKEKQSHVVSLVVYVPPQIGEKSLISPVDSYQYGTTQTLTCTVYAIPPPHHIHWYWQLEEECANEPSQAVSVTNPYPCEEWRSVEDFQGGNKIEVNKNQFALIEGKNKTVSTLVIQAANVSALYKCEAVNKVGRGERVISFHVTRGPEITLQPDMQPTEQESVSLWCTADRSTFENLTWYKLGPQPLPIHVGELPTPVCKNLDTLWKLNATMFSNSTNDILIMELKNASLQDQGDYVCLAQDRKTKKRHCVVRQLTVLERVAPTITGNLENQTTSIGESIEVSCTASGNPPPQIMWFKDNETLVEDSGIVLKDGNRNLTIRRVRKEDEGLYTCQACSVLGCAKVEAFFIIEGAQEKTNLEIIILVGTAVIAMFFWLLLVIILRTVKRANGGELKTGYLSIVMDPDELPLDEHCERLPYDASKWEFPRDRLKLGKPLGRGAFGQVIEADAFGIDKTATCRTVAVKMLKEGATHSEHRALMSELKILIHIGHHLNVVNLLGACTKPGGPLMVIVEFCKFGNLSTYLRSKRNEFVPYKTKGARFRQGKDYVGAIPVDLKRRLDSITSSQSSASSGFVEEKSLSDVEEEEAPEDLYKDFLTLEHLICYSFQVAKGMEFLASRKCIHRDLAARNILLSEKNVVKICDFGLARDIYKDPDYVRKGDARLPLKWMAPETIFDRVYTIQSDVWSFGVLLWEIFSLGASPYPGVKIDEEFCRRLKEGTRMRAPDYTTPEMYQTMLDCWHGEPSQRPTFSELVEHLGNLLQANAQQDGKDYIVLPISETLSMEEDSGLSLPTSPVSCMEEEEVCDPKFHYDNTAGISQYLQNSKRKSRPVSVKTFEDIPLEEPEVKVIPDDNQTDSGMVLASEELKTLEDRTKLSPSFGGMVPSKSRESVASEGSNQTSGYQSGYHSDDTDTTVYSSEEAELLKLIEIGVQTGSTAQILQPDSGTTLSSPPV

Chain of BRAF^V600E (P15056 whole entry V600E): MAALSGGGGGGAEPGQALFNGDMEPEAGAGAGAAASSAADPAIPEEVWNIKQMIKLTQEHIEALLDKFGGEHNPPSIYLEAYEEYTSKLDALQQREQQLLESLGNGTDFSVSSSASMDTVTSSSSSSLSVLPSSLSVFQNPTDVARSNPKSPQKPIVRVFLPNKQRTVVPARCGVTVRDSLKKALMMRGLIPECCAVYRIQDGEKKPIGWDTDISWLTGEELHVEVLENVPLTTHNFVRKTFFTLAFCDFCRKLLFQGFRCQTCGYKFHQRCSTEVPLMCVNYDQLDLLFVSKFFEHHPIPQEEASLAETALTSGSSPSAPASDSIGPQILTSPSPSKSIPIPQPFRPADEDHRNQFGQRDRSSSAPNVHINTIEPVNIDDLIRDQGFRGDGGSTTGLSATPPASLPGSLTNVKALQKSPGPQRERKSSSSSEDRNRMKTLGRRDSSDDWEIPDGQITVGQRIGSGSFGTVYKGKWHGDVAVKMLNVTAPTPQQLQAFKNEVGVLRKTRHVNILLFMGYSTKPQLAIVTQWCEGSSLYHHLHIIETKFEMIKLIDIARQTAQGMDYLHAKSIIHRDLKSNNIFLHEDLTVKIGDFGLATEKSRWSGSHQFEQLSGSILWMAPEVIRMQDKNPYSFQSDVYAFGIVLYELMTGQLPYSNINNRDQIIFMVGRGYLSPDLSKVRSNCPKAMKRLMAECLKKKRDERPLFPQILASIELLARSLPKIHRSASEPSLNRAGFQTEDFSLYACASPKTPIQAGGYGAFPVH

CNC(=O)c1cc(Oc2ccc(NC(=O)Nc3ccc(Cl)c(C(F)(F)F)c3)cc2)ccn1 [Sorafenib, reference compound]
cell percentage in the G2/M phase [1]: 23.02%
cell population of the G0/G1-phase [1]: 60.43%
cell population of the pre-G phase [1]: 22.88%
scratch closure ([2]; A375, 24 h): 9.15%
scratch closure ([2]; A375, 48 h): 12.07%
scratch closure ([2]; A375, 72 h): 24.17%
apoptotic cell death [3]: 9.6%

O=C1C(n2nc(-c3c(O)c4ccccc4oc3=O)cc2-c2ccc(Cl)cc2)c2cc(Cl)ccc2N1Cc1ccccc1 (stereo not shown) [Compound 5f, 1-Benzyl-5-chloro-3-(5-(4-chlorophenyl)-3-(4-hydroxy-2-oxo-2H-chromen-3-yl)-1H-pyrazol-1-yl)indolin-2-one]
IC50 [4]: 3.59 ± 0.32 µM
Selectivity index (SI) [4]: 3.3

O=C1C(n2nc(-c3c(O)c4ccccc4oc3=O)cc2-c2ccc(F)cc2)c2ccccc2N1Cc1ccccc1 (stereo not shown) [Compound 4c, 1-Benzyl-3-(5-(4-fluorophenyl)-3-(4-hydroxy-2-oxo-2H-chromen-3-yl)-1H-pyrazol-1-yl) indolin-2-one]
IC50 [5]: 4.6 ± 0.32 µM

O=C1C(n2nc(-c3c(O)c4ccccc4oc3=O)cc2-c2ccc(Cl)cc2)c2cc(Br)ccc2N1Cc1ccccc1 (stereo not shown) [Compound 5i, 1-Benzyl-5-bromo-3-(5-(4-chlorophenyl)-3-(4-hydroxy-2-oxo-2H-chromen-3-yl)-1H-pyrazol-1-yl)indolin-2-one]
IC50 [4]: 3.63 ± 0.76 µM
Selectivity index (SI) [4]: 3.5

O=C1C(n2nc(-c3c(O)c4ccccc4oc3=O)cc2-c2ccc(F)cc2)c2cc(Br)ccc2N1Cc1ccccc1 (stereo not shown) [Compound 4i, 1-Benzyl-5-bromo-3-(5-(4-fluorophenyl)-3-(4-hydroxy-2-oxo-2H-chromen-3-yl)-1H-pyrazol-1-yl)indolin-2-one]
IC50 [4]: 3.26 ± 0.29 µM
Selectivity index (SI) [4]: 2.5

O=C1C(n2nc(-c3c(O)c4ccccc4oc3=O)cc2-c2ccc(F)cc2)c2cc(Cl)ccc2N1Cc1ccccc1 (stereo not shown) [Compound 4f, 1-Benzyl-5-chloro-3-(5-(4-fluorophenyl)-3-(4-hydroxy-2-oxo-2H-chromen-3-yl)-1H-pyrazol-1-yl) indolin-2-one]
IC50 [4]: 4.18 ± 0.25 µM
Selectivity index (SI) [4]: 3.6
IC50 [5]: 1.11 ± 0.02 µM

O=C1C(n2nc(-c3c(O)c4ccccc4oc3=O)cc2-c2ccc(Cl)cc2)c2ccccc2N1Cc1ccccc1 (stereo not shown) [Compound 5c, 1-Benzyl-3-(5-(4-chlorophenyl)-3-(4-hydroxy-2-oxo-2H-chromen-3-yl)-1H-pyrazol-1-yl)indolin-2-one]
IC50 [5]: 3.8 ± 0.22 µM

O=C1Nc2ccc(OC(F)(F)F)cc2C1n1nc(-c2c(O)c3ccccc3oc2=O)cc1-c1ccc(F)cc1 (stereo not shown) [Compound 4j, 3-(5-(4-Fluorophenyl)-3-(4-hydroxy-2-oxo-2H-chromen-3-yl)-1H-pyrazol-1-yl)-5 (trifluoromethoxy) indolin-2-one]
IC50 [4]: 9.58 ± 0.73 µM
Selectivity index (SI) [4]: 9.9
fold more active than the reference sorafenib (BRAF^V600E inhibition) [6]: 2 fold
IC50 ([6]; BRAF^V600E IC50, A375 cells, 24 h exposure, ELISA): 1.03 µM
IC50 [7]: 0.64 ± 0.08 µM
cell percentage in the G2/M phase [1]: 16.00%
cell percentage of the S phase [1]: 9.86%
cell population of the G0/G1-phase [1]: 74.14%
cell population of the pre-G phase [1]: 1.88%
scratch closure ([2]; A375, 24 h): 14.28%
scratch closure ([2]; A375, 48 h): 17.57%
scratch closure ([2]; A375, 72 h): 35.16%
early apoptosis (Q2-4) [3]: 6.07%
late apoptosis (Q2-2) [3]: 2.3%
necrotic cell death (Q2-1) [3]: 2.52%
total cell death ([3]; apoptosis plus necrosis): ~10.22%
